Test results from ChEMBL document CHEMBL1828498, “Identification and characterization of a novel integrin-linked kinase inhibitor” (J Med Chem, 2011).
The source made the active and inactive calls. Unless noted, the rule behind the calls is not given here.

What was measured:
[1] = tested on: PC-3; experiment: Induction of apoptosis in human PC3 cells assessed as late apoptotic cells at 3 uM by annexin V/PI staining (reference value: 9.8%); format: functional
[2] = tested on: LNCaP; experiment: Antiproliferative activity against human LNCAP cells assessed as suppression of cell viability by MTT assay; format: functional, cell-based
How it was run: (§1)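 Cancer lines seeded 5000/well and nonmalignant PrEC/MEC 8000/well in 10% FBS, 24 h before treatment. Compound exposure 24 h in 5% FBS medium, 0.1% final DMSO. MTT (0.25 mg/mL) for 1 h at 37°C, dye solubilized in DMSO, absorbance read at 570 nm. Mean ± SD, n = 6.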

[3] = tested on: PC-3; experiment: Reduction in EGFR mRNA expression in human PC3 cells after 24 hrs by RT-PCR analysis; format: functional, cell-based
How it was run: (§2)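 PC-3, PC-3/CA-ILK, SKBR3 and SKBR3/CA-ILK cells treated 24 h in 5% FBS medium; total RNA from 1 × 10^6 cells by Trizol, 1 μg reverse-transcribed, then PCR with gene-specific primers and β-actin reference.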

[4] = molecular target: T1, Scaffold protein ILK (Homo sapiens) (UniProt Q13418); experiment: (§3) Inhibition of human ILK activity assessed myelin basic protein phosphorylation by radiometric kinase assay in the presence of [gamma 32P]ATP
T1 sequence (whole entry): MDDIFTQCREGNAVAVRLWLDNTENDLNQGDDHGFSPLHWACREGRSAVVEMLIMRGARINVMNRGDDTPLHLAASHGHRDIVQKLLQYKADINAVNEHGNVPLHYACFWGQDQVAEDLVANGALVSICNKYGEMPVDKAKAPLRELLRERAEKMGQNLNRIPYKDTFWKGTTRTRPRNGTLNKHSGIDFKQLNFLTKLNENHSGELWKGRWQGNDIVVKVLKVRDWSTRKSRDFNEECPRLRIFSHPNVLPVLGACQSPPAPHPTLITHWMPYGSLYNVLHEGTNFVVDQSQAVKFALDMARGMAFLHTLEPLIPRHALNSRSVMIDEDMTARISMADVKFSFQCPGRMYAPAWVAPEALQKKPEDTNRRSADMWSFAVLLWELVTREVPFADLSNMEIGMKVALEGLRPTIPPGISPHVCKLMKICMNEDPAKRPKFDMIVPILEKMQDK
How it was run: (§4)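 ILK immunoprecipitated from EGF-pretreated (100 ng/mL, 2 h) PC-3 lysates with protein A/G agarose; reaction in 25 μL with 5 μg MBP and 2.5 μCi [γ-32P]ATP, 30°C for 25 min; SDS-PAGE, autoradiography, densitometry versus DMSO control; mean ± SD, n = 3.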

[5] = molecular target: Scaffold protein ILK (Homo sapiens, UniProt Q13418); experiment: as §3; how it was run: as §4
[6] = molecular target: Mast/stem cell growth factor receptor Kit (Homo sapiens) (UniProt P10721); experiment: Inhibition of cKit at 5 uM assessed as remaining activity
[7] = molecular target: T1, Scaffold protein ILK (Homo sapiens); experiment: Inhibition of ILK in human MDA-MB-231 cells assessed as decrease in MLC phosphorylation by Western blot analysis; format: cell-based
How it was run: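 PC-3 and MDA-MB-231 cells exposed 24 h in 5% FBS medium across a concentration series. Phospho-GSK3β (Ser9) and phospho-MLC (Thr18/Ser19) detected by immunoblot: SDS lysis, primary 1:1000 at 4°C for 2 h, HRP secondary, ECL. Representative of three experiments.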

[8] = tested on: HMEC; experiment: Antiproliferative activity against human HMEC cells at 1 to 5 uM by MTT assay; format: cell-based; how it was run: as §1
[9] = tested on: Mus musculus; experiment: Inhibition of phosphorylation of Thr-308-Akt in human PC3 cells xenografted nude mouse tumor lysate at 25 mg/kg, po administered for 35 days by Western blot analysis; format: functional, organism-based; parameters: dose 25 mg/kg; conditions: Neoplasm, PC-3
How it was run: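 Tumors harvested at terminal sacrifice after 35 days of daily oral dosing, snap-frozen and stored at -80°C; lysates immunoblotted, three representative tumors per group.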

[10] = molecular target: T2, 3-phosphoinositide-dependent protein kinase 1 (Homo sapiens) (UniProt O15530); experiment: Inhibition of PDK2 in human PC3 cells assessed as Akt Thr-308 dephosphorylation by Western blot analysis; format: functional, cell-based; conditions: PC-3
T2 sequence (whole entry): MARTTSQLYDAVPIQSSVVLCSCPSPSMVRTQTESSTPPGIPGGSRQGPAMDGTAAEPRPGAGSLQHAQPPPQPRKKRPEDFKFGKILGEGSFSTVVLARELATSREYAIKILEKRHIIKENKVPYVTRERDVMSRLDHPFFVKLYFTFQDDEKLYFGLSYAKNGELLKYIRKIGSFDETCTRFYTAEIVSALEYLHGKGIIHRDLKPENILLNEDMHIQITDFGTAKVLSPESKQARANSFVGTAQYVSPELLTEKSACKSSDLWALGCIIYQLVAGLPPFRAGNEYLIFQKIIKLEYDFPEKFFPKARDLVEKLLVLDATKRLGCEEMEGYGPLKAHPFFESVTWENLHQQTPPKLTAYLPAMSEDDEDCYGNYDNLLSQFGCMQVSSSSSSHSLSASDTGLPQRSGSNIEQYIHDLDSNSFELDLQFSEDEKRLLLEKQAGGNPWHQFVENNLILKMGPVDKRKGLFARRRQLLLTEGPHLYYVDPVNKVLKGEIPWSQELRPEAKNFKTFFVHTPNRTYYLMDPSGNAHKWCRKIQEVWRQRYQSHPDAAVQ
How it was run: (§5)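 Cells exposed 24 h in 5% FBS medium, final DMSO 0.1%; lysed in 1% SDS/10 mM EDTA/50 mM Tris pH 8.1, equal protein on SDS-PAGE, nitrocellulose, primary antibody 1:1000 at 4°C for 2 h, HRP secondary 1:5000, ECL detection; blots representative of three independent experiments.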

[11] = tested on: PC-3; experiment: Induction of apoptosis in human PC3 cells up to 2 uM after 48 hrs by flow cytometry; format: functional, cell-based
[12] = tested on: Mus musculus; experiment: Decrease in phosphorylation of MLC in human PC3 cells xenografted nude mouse tumor lysate at 25 mg/kg, po administered for 35 days by Western blot analysis; format: functional, organism-based; parameters: dose 25 mg/kg; conditions: Neoplasm, PC-3
How it was run: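 Male NCr athymic nude mice, 5–7 weeks, with s.c. PC-3 xenografts (0.5 × 10^6 cells in 50% Matrigel), dosed by oral gavage once daily for 35 days. Vehicle 0.5% methylcellulose, 0.1% Tween 80 in water, 10 μL/g. Tumors snap-frozen at sacrifice; three tumors per group immunoblotted.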

[13] = tested on: PC-3; experiment: Reduction in EGFR mRNA expression in human PC3 cells expressing constitutively active ILK after 24 hrs by RT-PCR analysis; format: functional, cell-based; how it was run: as §2
[14] = molecular target: Rapamycin-insensitive companion of mTOR (Homo sapiens) (UniProt Q6R327); experiment: Inhibition of mTORC2 in human PC3 cells assessed as SGK1 phosphorylation by Western blot analysis; format: cell-based; conditions: PC-3; how it was run: as §5
[15] = molecular target: Epidermal growth factor receptor (Homo sapiens) (UniProt P00533); experiment: Inhibition of EGFR at 5 uM assessed as remaining activity
How it was run: (§6)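 Panel of 20 recombinant kinases, profiled by a commercial vendor.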

[16] = molecular target: Rapamycin-insensitive companion of mTOR (Homo sapiens) (UniProt Q6R327); experiment: Inhibition of mTORC2 in human MDA-MB-231 cells assessed as SGK1 phosphorylation by Western blot analysis; format: cell-based; how it was run: as §5
[17] = molecular target: RAC-alpha serine/threonine-protein kinase (Homo sapiens) (UniProt P31749); experiment: Inhibition of Akt at 5 uM assessed as remaining activity; how it was run: as §6
Sequence of RAC-alpha serine/threonine-protein kinase (Homo sapiens) (P31749 whole entry): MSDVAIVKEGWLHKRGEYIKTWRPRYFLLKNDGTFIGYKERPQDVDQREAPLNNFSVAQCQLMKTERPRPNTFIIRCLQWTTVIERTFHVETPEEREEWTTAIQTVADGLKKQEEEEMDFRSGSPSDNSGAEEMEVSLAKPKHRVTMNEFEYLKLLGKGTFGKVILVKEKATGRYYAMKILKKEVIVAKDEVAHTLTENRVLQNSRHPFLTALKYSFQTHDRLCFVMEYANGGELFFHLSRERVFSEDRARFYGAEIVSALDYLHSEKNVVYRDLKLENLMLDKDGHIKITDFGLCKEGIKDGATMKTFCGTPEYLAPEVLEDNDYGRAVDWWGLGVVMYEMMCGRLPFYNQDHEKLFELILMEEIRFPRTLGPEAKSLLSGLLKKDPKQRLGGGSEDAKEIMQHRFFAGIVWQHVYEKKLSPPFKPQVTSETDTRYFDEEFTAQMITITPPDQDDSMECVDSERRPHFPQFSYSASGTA

Sequence of Rapamycin-insensitive companion of mTOR (Homo sapiens) (Q6R327 whole entry): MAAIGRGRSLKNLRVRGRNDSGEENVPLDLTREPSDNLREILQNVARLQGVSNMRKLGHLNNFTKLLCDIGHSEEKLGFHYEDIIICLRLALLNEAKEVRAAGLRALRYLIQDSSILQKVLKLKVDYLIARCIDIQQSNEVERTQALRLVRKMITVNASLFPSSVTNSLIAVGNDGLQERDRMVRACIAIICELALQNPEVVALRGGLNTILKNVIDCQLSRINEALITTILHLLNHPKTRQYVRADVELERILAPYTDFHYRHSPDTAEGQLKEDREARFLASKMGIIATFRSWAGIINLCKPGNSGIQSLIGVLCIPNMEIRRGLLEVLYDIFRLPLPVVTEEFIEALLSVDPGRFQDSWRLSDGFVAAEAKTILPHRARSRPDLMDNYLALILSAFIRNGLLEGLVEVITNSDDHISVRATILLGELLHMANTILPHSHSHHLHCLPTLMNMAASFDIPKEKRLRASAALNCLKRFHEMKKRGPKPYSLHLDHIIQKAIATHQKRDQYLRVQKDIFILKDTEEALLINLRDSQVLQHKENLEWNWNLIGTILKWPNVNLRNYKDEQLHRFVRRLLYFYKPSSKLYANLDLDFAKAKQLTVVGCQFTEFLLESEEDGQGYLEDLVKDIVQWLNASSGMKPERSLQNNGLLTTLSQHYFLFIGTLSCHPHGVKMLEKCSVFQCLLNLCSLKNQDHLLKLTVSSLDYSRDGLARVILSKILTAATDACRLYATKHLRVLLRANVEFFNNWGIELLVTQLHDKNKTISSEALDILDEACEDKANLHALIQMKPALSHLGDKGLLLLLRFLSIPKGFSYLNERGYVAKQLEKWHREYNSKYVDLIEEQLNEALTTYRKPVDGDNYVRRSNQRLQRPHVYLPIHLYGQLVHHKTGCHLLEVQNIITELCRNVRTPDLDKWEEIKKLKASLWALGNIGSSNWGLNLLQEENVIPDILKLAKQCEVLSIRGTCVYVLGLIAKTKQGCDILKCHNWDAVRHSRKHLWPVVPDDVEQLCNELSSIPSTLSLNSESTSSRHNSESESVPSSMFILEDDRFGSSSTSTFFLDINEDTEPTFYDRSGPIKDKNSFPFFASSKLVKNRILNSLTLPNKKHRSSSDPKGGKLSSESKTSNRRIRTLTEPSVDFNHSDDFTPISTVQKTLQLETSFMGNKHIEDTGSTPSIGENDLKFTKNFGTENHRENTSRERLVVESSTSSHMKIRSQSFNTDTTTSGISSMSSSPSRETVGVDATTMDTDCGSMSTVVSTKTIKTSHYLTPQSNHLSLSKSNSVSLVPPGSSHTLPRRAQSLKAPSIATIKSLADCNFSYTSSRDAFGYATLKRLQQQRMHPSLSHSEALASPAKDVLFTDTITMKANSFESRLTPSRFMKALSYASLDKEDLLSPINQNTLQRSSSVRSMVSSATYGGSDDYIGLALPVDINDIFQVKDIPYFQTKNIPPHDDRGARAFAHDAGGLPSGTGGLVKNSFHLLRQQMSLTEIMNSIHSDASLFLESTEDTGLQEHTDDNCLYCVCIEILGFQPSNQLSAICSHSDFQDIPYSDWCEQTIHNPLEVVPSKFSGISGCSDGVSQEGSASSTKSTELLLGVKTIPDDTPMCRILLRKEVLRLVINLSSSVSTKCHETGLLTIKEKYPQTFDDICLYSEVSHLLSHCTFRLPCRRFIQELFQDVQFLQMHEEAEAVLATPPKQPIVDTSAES
Sequence of Epidermal growth factor receptor (Homo sapiens) (P00533 whole entry): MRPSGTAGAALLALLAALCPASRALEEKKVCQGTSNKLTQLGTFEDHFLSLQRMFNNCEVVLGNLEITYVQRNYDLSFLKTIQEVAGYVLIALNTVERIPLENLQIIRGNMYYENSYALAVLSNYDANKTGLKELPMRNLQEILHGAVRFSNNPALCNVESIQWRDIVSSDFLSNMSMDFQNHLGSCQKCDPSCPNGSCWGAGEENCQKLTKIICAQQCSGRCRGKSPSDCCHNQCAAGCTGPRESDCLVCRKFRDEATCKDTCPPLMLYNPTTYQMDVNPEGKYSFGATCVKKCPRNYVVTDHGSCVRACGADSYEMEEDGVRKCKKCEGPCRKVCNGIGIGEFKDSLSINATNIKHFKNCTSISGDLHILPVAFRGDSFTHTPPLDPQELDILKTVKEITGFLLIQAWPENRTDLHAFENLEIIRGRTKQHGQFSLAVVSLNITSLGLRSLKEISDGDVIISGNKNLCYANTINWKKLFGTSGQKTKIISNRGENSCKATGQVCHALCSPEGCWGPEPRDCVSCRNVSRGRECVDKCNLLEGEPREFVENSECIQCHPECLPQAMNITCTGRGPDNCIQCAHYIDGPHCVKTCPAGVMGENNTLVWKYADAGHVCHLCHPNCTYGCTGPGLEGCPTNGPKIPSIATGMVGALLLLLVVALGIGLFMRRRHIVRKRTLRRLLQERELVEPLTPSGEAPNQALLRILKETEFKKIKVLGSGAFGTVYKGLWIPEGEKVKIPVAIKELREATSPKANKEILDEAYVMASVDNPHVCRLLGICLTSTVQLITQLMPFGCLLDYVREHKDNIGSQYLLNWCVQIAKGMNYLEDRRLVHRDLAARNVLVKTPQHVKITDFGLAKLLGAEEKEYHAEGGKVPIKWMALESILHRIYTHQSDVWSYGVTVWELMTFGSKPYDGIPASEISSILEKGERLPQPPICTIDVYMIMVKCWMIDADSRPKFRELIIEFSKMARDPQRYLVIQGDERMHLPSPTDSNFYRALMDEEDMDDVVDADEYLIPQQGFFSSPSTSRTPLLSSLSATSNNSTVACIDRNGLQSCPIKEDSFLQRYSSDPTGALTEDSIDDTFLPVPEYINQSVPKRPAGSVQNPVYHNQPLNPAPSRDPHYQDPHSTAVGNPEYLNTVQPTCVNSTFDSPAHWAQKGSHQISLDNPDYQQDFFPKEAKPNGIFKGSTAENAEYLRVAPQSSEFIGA
Sequence of Mast/stem cell growth factor receptor Kit (Homo sapiens) (P10721 whole entry): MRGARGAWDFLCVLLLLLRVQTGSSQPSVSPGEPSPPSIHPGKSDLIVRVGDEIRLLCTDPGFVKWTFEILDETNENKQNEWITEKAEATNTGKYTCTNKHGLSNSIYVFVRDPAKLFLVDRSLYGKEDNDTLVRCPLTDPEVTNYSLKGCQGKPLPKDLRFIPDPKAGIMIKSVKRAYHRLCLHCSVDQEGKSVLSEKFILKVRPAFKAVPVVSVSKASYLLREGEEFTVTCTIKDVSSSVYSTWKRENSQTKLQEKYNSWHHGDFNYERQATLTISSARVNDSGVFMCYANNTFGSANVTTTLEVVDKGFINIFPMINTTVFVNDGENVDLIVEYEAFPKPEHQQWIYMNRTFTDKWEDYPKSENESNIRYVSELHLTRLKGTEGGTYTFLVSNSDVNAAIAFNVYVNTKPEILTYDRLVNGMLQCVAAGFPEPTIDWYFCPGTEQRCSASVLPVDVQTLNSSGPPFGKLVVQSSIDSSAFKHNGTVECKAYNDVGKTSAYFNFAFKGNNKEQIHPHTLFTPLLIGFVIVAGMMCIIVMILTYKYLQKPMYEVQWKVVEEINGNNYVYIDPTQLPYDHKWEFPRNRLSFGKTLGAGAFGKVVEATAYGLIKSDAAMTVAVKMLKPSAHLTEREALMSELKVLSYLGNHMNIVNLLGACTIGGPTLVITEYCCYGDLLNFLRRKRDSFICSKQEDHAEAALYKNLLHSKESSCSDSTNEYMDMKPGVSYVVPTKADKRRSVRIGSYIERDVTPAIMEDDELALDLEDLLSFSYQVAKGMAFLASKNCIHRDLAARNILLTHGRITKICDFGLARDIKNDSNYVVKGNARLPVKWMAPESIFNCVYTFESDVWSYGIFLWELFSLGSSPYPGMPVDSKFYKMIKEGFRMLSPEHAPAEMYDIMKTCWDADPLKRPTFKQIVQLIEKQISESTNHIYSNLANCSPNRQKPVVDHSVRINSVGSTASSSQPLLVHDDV

IC50 [2]: 1600 nM
inhibition [4]: Dose-dependent effect
IC50 [5]: 600 nM
Activity [6]: 100%
inhibition [7]: Active
inhibition [10]: inactive
inhibition [14]: inactive
Activity [15]: 103%
inhibition [16]: inactive
Activity [17]: 88%
Compound: CNC(=O)CCc1cc(-c2ccc(-c3ccc(C(F)(F)F)cc3)cc2)n(-c2ccc(N3CCNCC3)cc2)n1
Activity [1]: 14.9%
Activity [3]: Dose-dependent effect
inhibition (INH) [8]: Not Active
Activity [9]: inactive
Activity [11]: inactive
Activity [12]: Active
Activity [13]: inactive
